Laboratory results: ChEMBL document CHEMBL4613248, “Twelfth-Position Deuteration of Nevirapine Reduces 12-Hydroxy-Nevirapine Formation and Nevirapine-Induced Hepatocyte Death” (J Med Chem, 2020)
Each block holds one compound with its values, some of them ahead of it.

How the values were obtained:
[1] = Plasma concentration in human; assay type: ADME, cell-free
[2] = Drug metabolism in human assessed as formation of 12-OH-NVP; assay type: ADME
[3] = Drug metabolism in C57BL/6J mouse primary hepatocytes assessed as Cytochrome P450-mediated formation of 2-OHNVP at 10 uM incubated for 24 hrs by uHPLC-MS analysis; assay type: ADME, cell-based
Outline: (§1)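 Fresh hepatocytes from male C57BL/6J mice (8–13 weeks), adhered overnight, then 10 μM substrate or vehicle (0.1% DMSO) for 24 h. Medium extracted with acetonitrile (50% final), dried, reconstituted in methanol; uHPLC-Orbitrap targeted SIM plus PRM (monooxygenated metabolites) or high-resolution ions (O-glucuronides, 459.1510/462.1700 ±5 ppm); four experimental replicates.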

[4] = Drug metabolism in C57BL/6J mouse primary hepatocytes assessed as Cytochrome P450-mediated formation of 3-OHNVP at 10 uM incubated for 24 hrs by uHPLC-MS analysis; assay type: ADME, cell-based; outline: as §1
[5] = Drug metabolism in C57BL/6J mouse primary hepatocytes assessed as Cytochrome P450-mediated formation of 12-OHNVP at 10 uM incubated for 24 hrs by uHPLC-MS analysis; assay type: ADME, cell-based; outline: as §1
[6] = Drug metabolism in C57BL/6J mouse primary hepatocytes assessed as Cytochrome P450-mediated formation of 8-OHNVP at 10 uM incubated for 24 hrs by uHPLC-MS analysis; assay type: ADME, cell-based; outline: as §1
Cytochrome P450 [7] = assay: Drug metabolism in human primary hepatocytes assessed as Cytochrome P450-mediated formation of 3-OHNVP at 10 uM incubated for 24 to 48 hrs by uHPLC-MS analysis; assay type: ADME, cell-based
Outline: (§2)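 Cryoplateable pooled human hepatocytes (10 mixed-sex donors per pool, three lots), adhered overnight, then 10 μM substrate or vehicle (0.1% DMSO) for 24 or 48 h in InVitroGRO CP medium. Medium extracted with 50% acetonitrile, dried, reconstituted in methanol; uHPLC-Orbitrap MS/MS for monooxygenated metabolites, high-resolution MS for O-glucuronide.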

Cytochrome P450 [8] = assay: Drug metabolism in human primary hepatocytes assessed as Cytochrome P450-mediated formation of 2-OHNVP at 10 uM incubated for 24 to 48 hrs by uHPLC-MS analysis; assay type: ADME, cell-based; outline: as §2
[9] = Drug metabolism in C57BL/6J mouse primary hepatocytes assessed as O-GlucNVP metabolite formation at 10 uM incubated for 24 hrs by uHPLC-MS analysis; assay type: ADME, cell-based, Hepatocyte; outline: as §1
[10] = Drug metabolism in C57BL/6J mouse primary hepatocytes assessed as 12-O-GlucD2NVP metabolite formation at 10 uM incubated for 24 hrs by uHPLC-MS analysis; assay type: ADME, cell-based, Hepatocyte; outline: as §1
[11] = Drug metabolism in human primary hepatocytes assessed as O-GlucNVP metabolite formation at 10 uM incubated for 24 hrs by uHPLC-MS analysis; assay type: ADME, cell-based, Hepatocyte; outline: as §2
Cytochrome P450 [12] = assay: Drug metabolism in human liver microsomes assessed as Cytochrome P450-mediated formation of 12-OHNVP at 1 to 400 uM in presence of NADPH regenerating reagents by uHPLC-MS/MS analysis; assay type: ADME
Outline: (§3)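 Pooled human liver microsomes (2.5 mg/mL) in potassium phosphate; substrate (1–400 μM) prewarmed 5 min at 37 °C with NADPH-regenerating system, started with microsomes, 30 min at 37 °C. 12-OH product quantified by uHPLC-MS/MS Orbitrap against 12-OHNVP standard curve made in microsomes without NADPH. Kcat/Km taken as slope of linear rate vs substrate fit at nonsaturating 0–50 μM.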

Cytochrome P450 [13] = assay: Drug metabolism in human liver microsomes assessed as Cytochrome P450-mediated formation of 12-OHNVP by measuring Kcat/Km ratio in presence of NADPH regenerating reagents by uHPLC-MS/MS analysis; outline: as §3
Cytochrome P450 [14] = assay: Drug metabolism in human liver microsomes assessed as Cytochrome P450-mediated formation of 3-OHNVP formation at 5 to 400 uM in presence of NADPH regenerating reagents by uHPLC-MS/MS analysis; assay type: ADME
Outline: (§4)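 Pooled human liver microsomes (2.5 mg/mL) with NADPH-regenerating system, substrate 5–400 μM, 30 min at 37 °C, 0.1% DMSO (0.2% at 400 μM); 2- and 3-OH metabolites by uHPLC-MS/MS Orbitrap; three replicates, mean ± SD.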

Cytochrome P450 [15] = assay: Drug metabolism in human liver microsomes assessed as Cytochrome P450-mediated formation of 2-OHNVP formation at 5 to 400 uM in presence of NADPH regenerating reagents by uHPLC-MS/MS analysis; assay type: ADME; outline: as §4
Hepatocyte = assay: Toxicity in C57BL/6J mouse primary hepatocytes assessed as reduction in cell viability by measuring EtBr-positive cell nuclei level at 400 uM incubated for 8 hrs by EtBr/AcrO staining based assay (reference value: 19%)
Outline: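 Fresh male C57BL/6J mouse hepatocytes on collagen-coated coverslips, 400 μM compound or vehicle (0.2% DMSO) for 8 h; 10 μM staurosporine as positive control. Ethidium bromide/acridine orange costaining, imaging, percentage of EtBr-positive nuclei scored as dead cells; unpaired two-tailed t test.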

[16] = Drug level in C57BL/6J mouse primary hepatocytes treated with 10 uM NVP assessed as Cytochrome P450-mediated compound formation incubated for 24 hrs by uHPLC-MS analysis; assay type: ADME, cell-based
Outline: (§5)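 Fresh hepatocytes from male C57BL/6J mice (8–13 weeks), ≥85% viable on plating, adhered overnight, then given fresh medium with compound (final 0.1% DMSO vehicle) for 24 h in 12-well format. Culture medium deproteinized with acetonitrile (final 50%), dried, reconstituted in methanol; monooxygenated metabolites (2-, 3-, 12-OH) measured by uHPLC-MS/MS on Orbitrap. Four experimental replicates.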

Cytochrome P450 [17] = assay: Drug level in human primary hepatocytes treated with 10 uM NVP assessed as Cytochrome P450-mediated compound formation incubated for 24 hrs by uHPLC-MS analysis; assay type: ADME, cell-based
Outline: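 Cryoplateable pooled human hepatocytes (10 mixed-sex donors per lot, three lots), ≥90% viable on plating, adhered overnight, then dosed in fresh InVitroGRO CP medium with antibiotics (vehicle 0.1% DMSO) for 24 h, 12-well format. Medium extracted by acetonitrile precipitation (final 50%), dried, reconstituted in methanol; 2-, 3- and 12-OH metabolites quantified by uHPLC-MS/MS on Orbitrap.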

[18] = Drug level in C57BL/6J mouse primary hepatocytes treated with 10 uM 2-D3NVP assessed as Cytochrome P450-mediated compound formation incubated for 24 hrs by uHPLC-MS analysis; assay type: ADME, cell-based; conditions: in the assay text read “12-D3NVP” for “2-D3NVP”; outline: as §5

Structure (SMILES): Cc1ccnc2c1NC(=O)c1cccnc1N2C1CC1 [NEVIRAPINE]
concentration [1]: 16 µM | Drug metabolism [2]: 1.3 µM | Drug metabolism [3]: Metabolite_Detected | Drug metabolism [4]: Metabolite_Detected | Drug metabolism [5]: Metabolite_Detected | Drug metabolism [6]: Metabolite_Notdetected | Drug metabolism (Cytochrome P450 [7]): Metabolite_Detected | Drug metabolism (Cytochrome P450 [8]): Metabolite_Detected | Drug metabolism [9]: Metabolite_Detected | Drug metabolism [10]: Metabolite_Notdetected | Drug metabolism [11]: Metabolite_Detected | Drug metabolism (Cytochrome P450 [12]): Metabolite_Detected | Kcat/Km (Cytochrome P450 [13]): 1.4 M⁻¹ s⁻¹ | Drug metabolism (Cytochrome P450 [14]): Metabolite_Detected | Drug metabolism (Cytochrome P450 [15]): Metabolite_Detected | Activity (Hepatocyte): 52.6%

Drug uptake [16]: Metabolite_Detected | Drug uptake (Cytochrome P450 [17]): Metabolite_Detected
Structure (SMILES): Cc1cc(O)nc2c1NC(=O)c1cccnc1N2C1CC1

Drug uptake [18]: Metabolite_Detected
Structure (SMILES): [2H]C([2H])([2H])c1c(O)cnc2c1NC(=O)c1cccnc1N2C1CC1

Drug uptake [16]: Metabolite_Detected
Structure (SMILES): O=C1Nc2c(CO)ccnc2N(C2CC2)c2ncccc21

Drug uptake [16]: Metabolite_Detected | Drug uptake (Cytochrome P450 [17]): Metabolite_Detected
Structure (SMILES): Cc1c(O)cnc2c1NC(=O)c1cccnc1N2C1CC1

Drug uptake [18]: Metabolite_Detected
Structure (SMILES): [2H]C([2H])(O)c1ccnc2c1NC(=O)c1cccnc1N2C1CC1

Drug uptake [18]: Metabolite_Detected
Structure (SMILES): [2H]C([2H])([2H])c1cc(O)nc2c1NC(=O)c1cccnc1N2C1CC1
